In ChEMBL document CHEMBL3526029, “Disposition and metabolism of GSK2251052 in humans: a novel boron-containing antibiotic” (Drug Metab Dispos, 2013):

Assays:
Plasma [1] = experiment: AUC (0 to infinity) in healthy human plasma assessed as radioactivity at 1500 mg, iv infusion for 1 hr as single dose; assay type: ADME, organism-based; design: dose 1500 mg, time infinity, route intravenous; details: in vivo
Procedure, shortened: (§1)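 Six fasted healthy men received 1500 mg [14C]GSK2251052 as a 1-h i.v. infusion. Blood and plasma were sampled from predose to 336 h after infusion start. Radioactivity was counted by LSC; plasma below 870 ng eq/ml was reanalysed by accelerator MS, with predose background subtracted. Noncompartmental analysis used actual sampling times, linear-up/log-down trapezoids and CL = dose/AUC(0-∞).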

[2] = Drug recovery in healthy human feces at 1500 mg, iv infusion for 1 hr as single dose after 312 hrs; assay type: ADME, organism-based; details: read-out: Drug recovery
Liver microsome = experiment: Drug metabolism in human liver microsomes assessed as (S)-3-(3-(aminomethyl)-1-hydroxy-1,3-dihydrobenzo[c][1,2]oxaborol-7-yloxy)propanoicacid formation at 50 to 500 uM after 3 hrs by liquid scintillation counting in presence of NADPH regeneration system; assay type: ADME
[3] = Total drug recovery in healthy human at 1500 mg, iv infusion for 1 hr as single dose after 216 hrs; assay type: ADME, organism-based; details: in vivo, read-out: Drug recovery
Procedure, shortened: (§2)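 Six healthy adult males, fasted ≥10 h, got one 1500 mg [14C]GSK2251052 dose ([…], 0.56 MBq) as a constant-rate 1-h IV infusion in 0.9% NaCl. Urine was collected at 0–6, 6–12 and 12–24 h, then in 24-h blocks to 336 h; feces in 24-h blocks. Urine was counted directly by LSC; feces were homogenized and combusted in duplicate before LSC. Cumulative recovery is given as mean % of dose.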

[4] = Drug recovery in healthy human feces at 1500 mg, iv infusion for 1 hr as single dose after 120 hrs; assay type: ADME, organism-based; details: read-out: Drug recovery
Procedure, shortened: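 Feces were collected at 24-h intervals through 336 h after a 1500 mg [14C] i.v. 1-h infusion. Samples were homogenised with water and duplicate aliquots combusted for LSC. For profiling, 0–120 h pools were extracted twice with acetonitrile:methanol:water:formic acid, reconstituted, and analysed by radio-HPLC. Values were reported as % dose.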

Blood [5] = experiment: Volume of distribution at steady state in healthy human whole blood assessed as radioactivity at 1500 mg, iv infusion for 1 hr as single dose; assay type: ADME, organism-based; details: in vivo
Procedure, shortened: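 Healthy males got a 1500 mg [14C] dose as a 1-h IV infusion. K2EDTA blood was taken at serial times to 336 h. Radioactivity in blood and plasma was measured by LSC; plasma below 870 ng eq/ml was re-measured by accelerator mass spectrometry. Vss = CL × MRT, with CL = dose/AUC(0-∞), from noncompartmental analysis on actual times.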

[6] = Drug metabolism in cynomolgus monkey kidney S9 fraction assessed as (S)-3-(3-(aminomethyl)-1-hydroxy-1,3-dihydrobenzo[c][1,2]oxaborol-7-yloxy)propanoicacid formation at 50 to 500 uM after 3 hrs by liquid scintillation counting in presence of NADPH regeneration system; assay type: ADME, Macaca fascicularis; details: s9, 3 h
[7] = Drug metabolism in cynomolgus monkey lung S9 fraction assessed as (S)-3-(3-(aminomethyl)-1-hydroxy-1,3-dihydrobenzo[c][1,2]oxaborol-7-yloxy)propanoicacid formation at 50 to 500 uM after 3 hrs by liquid scintillation counting in presence of NADPH regeneration system; assay type: ADME, Macaca fascicularis; details: s9, 3 h
[8] = Drug recovery in healthy human feces at 1500 mg, iv infusion for 1 hr as single dose after 144 hrs; assay type: ADME, organism-based; details: read-out: Drug recovery
[9] = Drug metabolism in healthy human urine assessed as (S)-3-(3-(aminomethyl)-1-hydroxy-1,3-dihydrobenzo[c][1,2]oxaborol-7-yloxy)propanoicacid formation at 1500 mg, iv infusion for 1 hr as single dose by mass spectrometry; assay type: ADME, organism-based; details: in vivo
Procedure, shortened: (§3)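 Urine was collected through 336 h after a 1500 mg [14C] i.v. 1-h infusion to six men. Samples were pooled by weight (0–120 h per subject; 120–336 h composite) and centrifuged. Profiling used HPLC (Atlantis T3, ammonium acetate pH 4.5/methanol, 30°C) with fraction radioactivity counting. Identity came from Orbitrap positive-ion accurate mass. Values were given as % dose, corrected for recovery.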

[10] = Drug recovery in healthy human feces at 1500 mg, iv infusion for 1 hr as single dose after 216 hrs; assay type: ADME, organism-based; details: faeces, read-out: Drug recovery
[11] = Drug recovery in healthy human urine at 1500 mg, iv infusion for 1 hr as single dose after 216 hrs; assay type: ADME, organism-based; details: read-out: Drug recovery
[12] = Total drug recovery in healthy human at 1500 mg, iv infusion for 1 hr as single dose after 288 hrs; assay type: ADME, organism-based; details: in vivo, read-out: Drug recovery; procedure, shortened: as §2
Plasma [13] = experiment: AUC (0 to t) in healthy human plasma assessed as radioactivity at 1500 mg, iv infusion for 1 hr as single dose; assay type: ADME, organism-based; details: in vivo; procedure, shortened: as §1
[14] = Drug recovery in healthy human urine at 1500 mg, iv infusion for 1 hr as single dose after 96 hrs; assay type: ADME, organism-based; details: read-out: Drug recovery
[15] = Total drug recovery in healthy human at 1500 mg, iv infusion for 1 hr as single dose after 144 hrs; assay type: ADME, organism-based; details: in vivo, read-out: Drug recovery
[16] = Drug metabolism in cynomolgus monkey cytosol assessed as (S)-3-(3-(aminomethyl)-1-hydroxy-1,3-dihydrobenzo[c][1,2]oxaborol-7-yloxy)propanoicacid formation at 50 to 500 uM after 3 hrs by liquid scintillation counting in presence of NAD+ and ADH inhibitor 4-MP; assay type: ADME, Macaca fascicularis, Liver
Procedure, shortened: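 NAD+ (7.5 mM) incubations of [14C]GSK2251052 with 4 mg/ml monkey liver cytosol or liver S9 in pyrophosphate buffer included 4-MP at 0.6 mM final. Incubations ran in triplicate at 37°C. Extracts were counted by LSC and pooled for radio-HPLC.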

[17] = Drug metabolism in healthy human urine assessed as 3-(3-(2-amino-1-hydroxyethyl)-2-hydroxyphenoxy)propanoic acid formation at 1500 mg, iv infusion for 1 hr as single dose by mass spectrometry; assay type: ADME, organism-based; details: in vivo; procedure, shortened: as §3
[18] = Total drug recovery in healthy human at 1500 mg, iv infusion for 1 hr as single dose after 240 hrs; assay type: ADME, organism-based; details: in vivo, read-out: Drug recovery; procedure, shortened: as §2
[19] = Drug recovery in healthy human urine at 1500 mg, iv infusion for 1 hr as single dose after 72 hrs; assay type: ADME, organism-based; details: read-out: Drug recovery
[20] = Drug metabolism in healthy human urine assessed as 2-(2-amino-1-hydroxyethyl)-6-(3-hydroxypropoxy)phenol formation at 1500 mg, iv infusion for 1 hr as single dose by mass spectrometry; assay type: ADME, organism-based; details: in vivo; procedure, shortened: as §3
[21] = Drug recovery in healthy human urine at 1500 mg, iv infusion for 1 hr as single dose after 144 hrs; assay type: ADME, organism-based; details: read-out: Drug recovery
[22] = Drug recovery in healthy human feces at 1500 mg, iv infusion for 1 hr as single dose after 192 hrs; assay type: ADME, organism-based; details: faeces, read-out: Drug recovery
[23] = Drug recovery in healthy human urine at 1500 mg, iv infusion for 1 hr as single dose after 168 hrs; assay type: ADME, organism-based; details: read-out: Drug recovery
Blood [24] = experiment: Cmax in healthy human whole blood assessed as radioactivity at 1500 mg, iv infusion for 1 hr as single dose; assay type: ADME, organism-based; design: dose 1500 mg, route intravenous; details: in vivo; procedure, shortened: as §1

## Cl.N[14CH2][C@H]1OB(O)c2c(OCCCO)cccc21
Plasma [1]
  AUC: 195 µg·h/mL
[2]
  dose excreted at 312 h: 7.6%
Liver microsome
  Drug metabolism: metabolite_not_detected
[3]
  dose excreted at 216 h: 95.8%
[4]
  dose excreted at 120 h: 7.3%
Blood [5]
  Vdss: 116 L
[6]
  Drug metabolism: metabolite_not_detected
[7]
  Drug metabolism: metabolite_not_detected
[8]
  dose excreted at 144 h: 7.5%
[9]
  Drug recovery: metabolite_detected
[10]
  dose excreted at 216 h: 7.6%
[11]
  dose excreted at 216 h: 88.2%
[12]
  dose excreted at 288 h: 97.4%
Plasma [13]
  AUCt: 191 µg·h/mL
[14]
  dose excreted at 96 h: 81.1%
[15]
  dose excreted at 144 h: 92.6%
[16]
  Drug metabolism: metabolite_not_detected
[17]
  Drug recovery: metabolite_detected
[18]
  dose excreted at 240 h: 96.4%
[19]
  dose excreted at 72 h: 76.9%
[20]
  Drug recovery: metabolite_detected
[21]
  dose excreted at 144 h: 85.1%
[22]
  dose excreted at 192 h: 7.6%
[23]
  dose excreted at 168 h: 86.4%
Blood [24]
  Cmax: 43700 ng/mL
